# High-throughput results as filed in PubChem BioAssay.
# Compounds with a hit are over-represented: about 5.5% of the library has one in this group of screens.
# RAM inhibit – yeast RAM network inhibition; S. cerevisiae dse1pr::URA3 reporter, 5-FOA growth OD615, 2 d; analog-sensitive cbk1-as2 kinase mutant strain; inhibition, % at 50 µM; 190,000 compounds, 1.8% hits;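 active = inhibition above a set limit, 3 SD over mean compound inhibition, cut at about 8.4% in these data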;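 note: 0% = DMSO-only wells with no growth and 100% = 10 µM 1-NA-PP1 full growth; inhibition rescues growth on 5-FOA so higher OD means more RAM inhibition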
# Cl transport mod – modulates chloride dependent transport by human KCC2; Q9H2X9; B-score of Tl+ flux slope (higher = more flux/activation; lower = inhibition) at 10 µM; KCC2 cells, thallium flux FluoZin-2 fluorescence; 190,000 compounds, 2.2% hits;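 active = thallium flux slope and its plate-corrected score both differing from the plate sample mean at a set confidence after two filtering rounds, in either direction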;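 note: slope of fluorescence scaled to starting intensity during 10 to 20 s after thallium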
# Yeast growth inh – chemicals that inhibit yeast BB579 growth in restrictive medium (lifespan-shortening candidates) | 140,000 compounds, 0.51% hits | inhibition, % at 10 µM | S. cerevisiae BB579 growth, OD615, 48 h;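 active = inhibition above a set limit, 3 SD over the mean compound inhibition, cut at about 44% in these data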
#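 Test system: Saccharomyces cerevisiae DeaD strain BB579, replicative lifespan model yeast | Buffer or medium: Restrictive CSMM-D medium | Doses: One dose, 10 µM compound with 0.25% DMSO | Incubation: 48 h exposure, 30 °C | Detection: Culture absorbance at 615 nm | Control set: Amphotericin B at 10 µg/mL as positive control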
# Yeast life ext – yeast lifespan extension; inhibition of the nicotinamide effect, % at 10 µM; S. cerevisiae growth with nicotinamide, OD615; deaD strain in restrictive glucose medium; 130,000 compounds, 0.68% hits;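 active = inhibition above a set limit, placed 3 SD over the median of all compounds, cut at about 26% in these data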;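 note: 0% = nicotinamide-treated wells and 100% = cells grown without nicotinamide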
#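 Buffer or medium: CSMM-D glucose medium, restrictive; test system: modified budding yeast, DeaD strain; compound: single dose 10 µM compound, 0.25% DMSO; schedule: culture preincubation 4 h, compound exposure 48 h, both 30 °C; detection: optical density (absorbance) at 615 nm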
# WT yeast gro inh – growth inhibition of WT yeast, mitochondrial fusion screen | mitochondrial fusion phenotypic screen, WT strain | inhibition, % at 10 µM | 190,000 compounds, 2.1% hits | AID 1362; in the data active = inhibition above about 58%; tested in S. cerevisiae
# KCC2 secondary – confirmation of human KCC2 transport modulators | shares compounds with Cl transport mod | normalised thallium flux (F/F0 slope) at 10 µM | AID 1713 | 3,700 compounds, 15% hits | HEK293-KCC2, thallium flux, FluoZin2 fluorescence; stronger effect = higher value;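 active = thallium flux slope above the same plate's solvent-only control mean plus 3 SD; inconclusive = the two replicate wells disagree; inactive = no significant difference from solvent-only control wells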
# KCC2 bumet counter – thallium flux despite bumetanide block in KCC2 cells, secondary assay 3; 3,700 compounds, 49% hits; normalized thallium flux at 10 µM; shares compounds with Cl transport mod; HEK293-KCC2 + bumetanide/ouabain, thallium flux FluoZin2; stronger effect = higher value;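 active = thallium entry rate above the same plate's blocked-transporter control wells by more than 3 SD; inconclusive = the two repeat wells disagree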;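 note: raw slope of fluorescence over initial fluorescence between 10 and 20 s after thallium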
# KCC2 secondary2 – confirmation of human KCC2 transport modulators; 3,700 compounds, 23% hits; normalized thallium flux at 10 µM; AID 1715; shares compounds with Cl transport mod; HEK293-KCC2, thallium flux FluoZin2 fluorescence; actives lie on both sides; F/F0 rise rate, 10–20 s post-thallium;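 active = thallium flux slope more than 3 SD above or below the plate's solvent-only control mean, mostly below; inconclusive = the two repeat wells disagreed; inactive = no significant shift from solvent-only controls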;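 note: raw slope with 0.1% DMSO as baseline and bumetanide as block control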
# HEK counter1 – parental HEK flux effect, counter-screen. shares compounds with Cl transport mod. HEK293 parental cells, thallium flux FluoZin2, ouabain; baseline-ratio fluorescence slope, 10–20 s after thallium. thallium flux rate (normalised fluorescence) at 10 µM. 3,700 compounds, 46% hits. AID 1716;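 active = thallium flux rate significantly above the same plate's solvent-only control wells, beyond their mean plus 3 SD; inconclusive = the two replicate wells gave conflicting results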
# KCC2 ouabain – confirmation of human KCC2 modulators with ouabain; shares compounds with Cl transport mod; HEK293-KCC2, thallium flux FluoZin2 fluorescence; bidirectional: low = inhibitor, high = activator; raw Tl+ flux slope (below DMSO = inhibition, above = activation) at 10 µM; 3,700 compounds, 48% hits; AID 1717;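 active = thallium flux slope beyond 3 SD from same-plate DMSO control mean in most replicates, usually higher, sometimes lower; inconclusive = repeat tests gave conflicting results; inactive = no significant difference from controls in most replicates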;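 note: slope of initial-normalized fluorescence between seconds 10 and 20 after thallium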
# HEK293 Tl flux2 – counter-screen for KCC2 modulators: effect in parental HEK293 cells | shares compounds with Cl transport mod | thallium flux FluoZin-2 fluorescence slope | thallium flux slope at 10 µM | 3,700 compounds, 33% hits | AID 1718;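 active = thallium flux slope above the same plate's solvent-control mean plus 3 SD in both duplicate wells; inconclusive = duplicate wells that disagreed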;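 note: run without ouabain in cells lacking the KCC2 cotransporter; slope of fluorescence scaled to its starting value between 10 and 20 s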
# * marks the source's active call; other numbers are inactive results; ? = inconclusive; . = no result shown.
SMILES,RAM inhibit,Cl transport mod,Yeast growth inh,Yeast life ext,WT yeast gro inh,KCC2 secondary,KCC2 bumet counter,KCC2 secondary2,HEK counter1,KCC2 ouabain,HEK293 Tl flux2
C=CCNC(=S)N1CCN(c2ccccc2Cl)CC1,.,-1,.,.,.,.,.,.,.,.,.
CCOc1cccc(C(=O)NC(=S)Nc2ccc3c(c2)OCCO3)c1,5,7.4*,.,.,30,0.018,0.012*,0.032,0.012*,0.019,0.014*
Cc1ccc(C)c(NC(=S)NNC(=O)c2sccc2C)c1,1,4.1*,-35,-10,-11,0.011,0.026*,0.038,?,0.031*,0.011
COc1cccc(C(c2sc3nc(C)nn3c2O)N2CCc3ccccc3C2)c1 (stereo not drawn),3,0.32,-20,4,12,.,.,.,.,.,.
CNC(=S)c1cc(C(C)(C)C)c(O)c(C(C)(C)C)c1,.,-0.56,.,.,.,.,.,.,.,.,.
CCCCNC(=O)[C@H](CSCc1ccccc1)N1Cc2ccccc2C1=O,2,-2.6*,-8,7,-7,?,0.0055,0.032,0.0078,0.017*,0.01
CCOC(=O)NC(=S)Nc1ccc(OC)cc1,1,15*,.,.,-6,0.0078,0.021*,0.035,0.016*,?,0.017*
Cc1ccc(-c2ccc(SCC(=O)Nc3nonc3C)nn2)cc1,2,-5.7*,-30,-4,-4,0.0055,0.004,0.023*,0.0058*,0.013*,0.0095
O=c1ccc(N=Nc2ccccc2)ccc1O,.,151*,.,.,.,0.012*,0.12*,0.12*,0.11*,0.12*,0.11*
Cc1[nH]n2c(=O)cc(C(C)C)nc2c1-c1ccccc1,1,6.7*,-28,9,4,?,0.015*,?,?,?,0.011
Cc1ccc(C(C)C)c(OCCN)c1,3,.,-69,-3,4,.,.,.,.,.,.
CCC(C)(C)n1nnnc1C(c1cccnc1)N1CCN(c2cccc(C(F)(F)F)c2)CC1 (stereo not drawn),-1,-3.2*,-46,-11,14,0.0068,0.0039*,0.031,?,0.018,0.01
Cc1ccc(/C=N/n2c(C3CCCCC3)n[nH]c2=S)s1,2,7.3*,-20,-1,5,0.011,0.022*,0.033,0.011*,0.027,?
Oc1c(Cl)cc(Cl)cc1/C=N/NC(=S)NC1CC2C=CC1C2 (stereo not drawn),.,9.2*,.,.,.,0.0083,0.017*,0.028,0.011*,?,0.0097
Cc1nc2[nH]c(=O)c3c(n2n1)NC1=C(C(=O)CC(C)(C)C1)C3c1ccc(F)cc1 (stereo not drawn),2,.,-49,-9,-15,0.006,0.0046,0.03,0.0068,0.018,0.01
CNC(=O)CSc1nc2ccccc2c(=O)n1-c1cc(OC)ccc1OC,.,0.11,.,.,.,.,.,.,.,.,.
CC(C)CNC(=O)c1ccccc1SCC(=O)NC12CC3CC(CC(C3)C1)C2,1,-0.092,-12,-3,50,.,.,.,.,.,.
COc1ccccc1NC(=S)N/N=C/c1cccc(C)c1,2,5.5*,-17,0,1,0.011,0.016*,0.034,0.012*,0.026,0.011
CCc1ccc(C(=O)NNC(=S)Nc2ccc(S(N)(=O)=O)cc2)s1,0,0.41,.,.,13,.,.,.,.,.,.
COc1ccc(C)cc1NS(=O)(=O)c1cccc2nonc12,-1,6.5*,-13,-4,1,0.011,0.019*,0.033,0.0075,0.027,?
O=C(CCCNC(=O)/C(=C/c1ccc(F)cc1)NC(=O)c1ccccc1)OCc1ccccc1,5,-3.2*,-15,-2,4,0.0075,0.0043,0.034,0.0067,0.018*,0.01
CC(=O)C1=C(C)Nc2ncnn2C1c1cccc(OCc2ccccc2)c1 (stereo not drawn),2,-3.4*,-47,-3,11,0.0079,0.006,0.032,0.0067,0.018*,0.01
NC(=S)N=Nc1c(O)n(CCCl)c2ccccc12,3,13*,.,.,21,0.024*,0.031*,?,0.018*,0.027*,0.019*
Cc1ccc(-n2ncc3c(SCc4cccc(C)c4)ncnc32)cc1,8,6.6*,-36,-3,-7,0.0074,0.022*,0.042*,0.022*,0.031*,0.026*
O=C(COc1ccc2ccccc2c1)N/N=C/C1CC=CCC1 (stereo not drawn),2,.,-43,2,-12,.,.,.,.,.,.
SMILES,RAM inhibit,Cl transport mod,Yeast growth inh,Yeast life ext,WT yeast gro inh,KCC2 secondary,KCC2 bumet counter,KCC2 secondary2,HEK counter1,KCC2 ouabain,HEK293 Tl flux2
C=CCN(c1ccccc1)S(=O)(=O)c1ccc(Cl)c(C(=O)OCC(=O)N(C)C2CCS(=O)(=O)C2)c1 (stereo not drawn),4,-1.3,.,.,-17,.,.,.,.,.,.
Cc1ccc(Nc2nc(N)[nH]c(=O)c2N=O)cc1,.,-1.8,.,.,.,.,.,.,.,.,.
CC(C)Cc1csc(NC(=O)c2ccc(Cl)cc2)c1C(=O)O,5,5.2*,-7,10,2,0.0091,0.032*,0.029,0.018*,?,?
CCn1nnnc1SCC(=O)Nc1nc(-c2cccs2)cs1,2,-4.1*,-9,-6,20,0.0088,0.0063,?,0.0067,0.014*,0.01
Cn1c(/C=N/O)nc2ccccc21,.,0.34,.,.,.,.,.,.,.,.,.
COc1ccc(-n2c(CN3CCN(c4ccccn4)CC3)nc3ccc([N+](=O)[O-])cc3c2=O)c(OC)c1,1,1.4,.,.,9,.,.,.,.,.,.
O=c1ccc(Cc2ccccn2)n[nH]1,0,2.4*,-17,-5,-19,0.0098,0.0063,0.036,0.008,0.022,0.011
CC12CCC(c3nnc(SCc4ccc(Cl)cc4)nc31)C2(C)C (stereo not drawn),3,0.0039,-40,.,29,.,.,.,.,.,.
Cc1ccsc1/C=N/NC(=O)Cn1cnc2ccccc21,-1,0.62,-19,7,-13,.,.,.,.,.,.
O=C1/C(=C/c2ccc(O)c(O)c2)SC(=S)N1Nc1ccccc1,1,-2.3,.,.,7,.,.,.,.,.,.
CC(=O)CCn1c(=O)n(CCC(C)=O)c(=O)n(CCC(C)=O)c1=O,0,0.73,-26,.,-8,0.0094,?,0.035,0.0083,0.024,?
